From PubChem BioAssay
Active and inactive are the calls of the source.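 The calls were made as follows, unless noted: active = fluorescence slope after compound addition differing from the mean of all tested samples at 99.7% confidence, mostly higher but some lower; inactive = the rest.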

Assays:
[1] = inhibitors of TNFa-induced NFkB p65 translocation, primary screen, imaging, HUVEC, MLSMR starter and 10KST1 sets (AID 438;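 active = inhibition above 20% together with a positive visual image hit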;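 also: compound added about 3h40 before a 20 min TNFalpha stimulation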;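 as to inhibition: signal is the nuclear over cytoplasmic p65 intensity ratio per well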); details: HUVEC TNFa-induced p65 nuclear translocation; cell count: measured here: nuclei count (cytotoxicity indicator), at 2.08 µM; inhibition: at 2 µM, stronger effect = higher value, 0% TNFa-plus-vehicle, 100% no-TNFa wells
[2] = reduction of polyQ htt aggregates in cells – imaging, exon1htt(103Q)mCFP cells, high-content imaging, primary screen (AID 483;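 active = visual image review flags a hit and inhibition of aggregation exceeds 20%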;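 also: compound exposure lasted 3 days before fixation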;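 as to nuclei count: percent of the per-plate median nuclei count of sample wells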); details: exon1htt(103Q)mCFP cell line, aggregate imaging, at 2 µM; inhibition of aggregation: stronger effect = higher value; nuclei count: measured here: cell count, toxicity
[3] = endothelial E-selectin expression blockers – imaging, HUVEC, immunofluorescence, MLSMR starter and 10KST1 sets, primary screen (AID 487;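 active = visually confirmed hit in the image check and inhibition above 20%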;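 as to inhibition: signal is fraction of cell area covered by stained E-selectin grains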;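 as to nuclei count: 100% = median nuclei count of all wells on the same plate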); details: HUVEC TNFalpha-induced E-selectin immunofluorescence imaging, at 2 µM; inhibition: stronger effect = higher value; nuclei count: measured here: cell number, toxicity
[4] = biological target: Voltage-gated potassium channel subunit beta-2 (Rattus norvegicus) (UniProt P62483); test: inhibitors of rat Kvbeta2 reductase activity – biochemical, NADPH fluorescence, primary screen (AID 622;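 active = fluorescence slope higher than the sample average by over 3 SD, cut at about -0.22 in these data, passing the limit was not always enough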;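 also: slope of raw intensity against log time taken from 70 to 1610 s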); details: recombinant KvBeta, 4-cyanobenzaldehyde reduction, at 10 µM, stronger effect = higher value
[5] = biological target: Voltage-gated potassium channel subunit beta-2 (Rattus norvegicus) (UniProt P62483); test: enhancers of rat Kvbeta2 NADPH turnover – biochemical, NADPH fluorescence, primary screen (AID 623;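 active = NADPH fluorescence slope more negative than the mean of all samples by about 3 SD, 99.7% confidence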;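 also: fluorescence intensity change per second fitted from 20 to 320 s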); details: Recombinant KvBeta, NADPH fluorescence decrease slope, 10 min; at 10 µM; stronger effect = lower value
[6] = biological target: Muscarinic acetylcholine receptor M4 (Homo sapiens) (UniProt P08173); test: M4-linked GIRK flux change, two-sided – cell-based, HEK293 M4/GIRK, thallium flux, BTC-AM, M4 allosteric agonist project, primary screen (AID 625); details: at 10 µM, actives lie on both sides;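 also: thallium influx through GIRK channels coupled to M4 in HEK293 cells with BTC-AM dye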
Outline: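 Assay system: HEK293 cells with M4 receptor and GIRK channels / Controls: carbachol and DMSO controls / Schedule: 1 h dye loading, 2 min kinetic read / Technique: kinetic fluorescence with BTC-AM dye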

[7] = blockers of RIG-like receptor reporter activation – cell-based, Sendai virus stimulus, luciferase, 10K MLSCN set, TLR/RLR signaling modifier project, primary screen (AID 602276;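 active = inhibition at or above 50% at 10 µM; inactive = inhibition below 50%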;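 also: firefly luciferase from ISG56 promoter only with Renilla not read in this screen; 0% = Sendai virus plus DMSO and 100% = medium plus DMSO without virus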); details: HEK293 RL24 IRF3 luciferase reporter, at 10 µM, stronger effect = higher value
[8] = TLR3 IRF3 reporter activation blockers – cell-based, poly I:C stimulus, luciferase, 10K MLSCN set, primary screen (AID 602277;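 active = inhibition of the reporter signal at or above 50%; inactive = inhibition below 50%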); details: HEK293-TLR3 RL24 IRF3 luciferase reporter, at 10 µM, stronger effect = higher value

Chain of Muscarinic acetylcholine receptor M4 (Homo sapiens) (P08173 whole entry, looked up): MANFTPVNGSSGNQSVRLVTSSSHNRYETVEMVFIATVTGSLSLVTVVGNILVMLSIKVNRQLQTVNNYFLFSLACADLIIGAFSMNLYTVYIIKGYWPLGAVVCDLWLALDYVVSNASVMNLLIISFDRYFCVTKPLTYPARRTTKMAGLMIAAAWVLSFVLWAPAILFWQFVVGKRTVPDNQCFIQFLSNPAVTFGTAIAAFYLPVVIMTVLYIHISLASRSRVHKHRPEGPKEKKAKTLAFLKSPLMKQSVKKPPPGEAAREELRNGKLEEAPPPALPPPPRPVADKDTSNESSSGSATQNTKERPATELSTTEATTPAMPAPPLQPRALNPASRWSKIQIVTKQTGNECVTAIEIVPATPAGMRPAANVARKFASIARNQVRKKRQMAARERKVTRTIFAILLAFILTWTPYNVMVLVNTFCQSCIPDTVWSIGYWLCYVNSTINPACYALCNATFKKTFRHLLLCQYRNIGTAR
Chain of Voltage-gated potassium channel subunit beta-2 (Rattus norvegicus) (P62483 whole entry, looked up): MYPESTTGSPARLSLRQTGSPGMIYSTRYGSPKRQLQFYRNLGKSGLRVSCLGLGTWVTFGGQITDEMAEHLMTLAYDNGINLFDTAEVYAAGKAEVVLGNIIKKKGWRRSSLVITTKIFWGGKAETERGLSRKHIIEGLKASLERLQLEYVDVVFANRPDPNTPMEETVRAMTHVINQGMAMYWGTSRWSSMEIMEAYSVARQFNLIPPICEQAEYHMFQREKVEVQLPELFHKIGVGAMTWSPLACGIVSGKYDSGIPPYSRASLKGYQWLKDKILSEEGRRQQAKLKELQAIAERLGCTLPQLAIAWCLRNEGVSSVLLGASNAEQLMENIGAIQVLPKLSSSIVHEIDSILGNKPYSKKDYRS

Structure (SMILES) | cell count [1] | inhibition [1] | inhibition of aggregation [2] | nuclei count [2] | inhibition [3] | nuclei count [3] | fluorescence slope [4] | NADPH fluorescence slope [5] | fluorescence slope [6] | inhibition [7] | inhibition [8]
Cc1noc(C)c1C(=O)Nc1sc(C)c(C)c1C#N | 264 | 3.7% (inactive) | 7.6% (inactive) | 87.5% | -40.3% (inactive) | 103% | -0.436 (inactive) | -2.4e-06 (inactive) | 0.00444 (inactive) | -9.52% (inactive) | -43.8% (inactive)
CCn1nnnc1NCc1cccn1C | 401 | 11% (inactive) | -12% (inactive) | 110% | -41.2% (inactive) | 100% | -0.414 (inactive) | 0.000106 (inactive) | 0.00612 (inactive) | 16.1% (inactive) | 22% (inactive)
CC(=O)OC(C(=O)NCc1ccco1)c1cccnc1 (stereo not drawn) | 609 | -36.2% (inactive) | -14.7% (inactive) | 105% | -9.7% (inactive) | 135% | -0.553 (inactive) | -7.1e-05 (inactive) | 0.00644 (inactive) | 13% (inactive) | 15.9% (inactive)
O=C1CC(C(=O)Nc2ccccc2)C2(CCCC2)O1 (stereo not drawn) | 425 | 6% (inactive) | 2.4% (inactive) | 106% | -80.4% (inactive) | 110% | -0.569 (inactive) | -5.8e-05 (inactive) | 0.00631 (inactive) | 4.72% (inactive) | 6.07% (inactive)
CC(C(=O)N1CCCCC1)n1ncn2cccc2c1=O (stereo not drawn) | 397 | -2.5% (inactive) | 0.4% (inactive) | 94.2% | -4.6% (inactive) | 97.4% | -0.595 (inactive) | -2.8e-05 (inactive) | 0.00463 (inactive) | 6.93% (inactive) | 98.3% (active)
O=C(Nc1ccc(N2CCCC2=O)cc1)c1cccc(F)c1 | 226 | -5.9% (inactive) | 15.3% (inactive) | 90.3% | -11.4% (inactive) | 71.5% | -0.461 (inactive) | 2e-05 (inactive) | 0.00447 (inactive) | -49% (inactive) | -122% (inactive)
CCC(c1nnc(SCC(=O)NCC2CCCO2)n1Cc1ccccc1)N(C)C (stereo not drawn) | 414 | -5.7% (inactive) | 0.8% (inactive) | 52.5% | -136% (inactive) | 110% | -0.508 (inactive) | -2.1e-05 (inactive) | 0.00548 (inactive) | 21% (inactive) | 25.8% (inactive)
COc1ccccc1-c1cc(C(=O)NCCCn2ccnc2)no1 | 459 | -15.2% (inactive) | -15.7% (inactive) | 106% | 49.5% (inactive) | 90% | -0.291 (inactive) | -2.7e-05 (inactive) | 0.00777 (inactive) | 5.02% (inactive) | 36% (inactive)
